These results are taken from publication PMC3135172 (Cell, 2011).

For one experiment, the system named is H4K12ac. Briefly: Enrichment of H4K12ac in cells cultured in trichostatin A. It counts as cell-based. The following applies: Figure S7H.
Another experiment concerns the target BPTF bromodomain (Homo sapiens, UniProt Q12830). It counts as binding. The following applies: GST-tagged bromodomain, peptide array on modified cellulose scaffold. The gist of the method: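 Each acetylated peptide sits on a cellulose membrane, e.g. H4 residues 11–25 carrying a single ε-amine acetyl-lysine. […] Control and replicate blots were run. Spots that stained on the blot were retested for binding in solution.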

For another experiment, the system named is BPTF PHD finger. Put plainly: Binding of short H3K4me3 peptide in the absence of DNA. More on the design: species or system human. Particulars: Figure S2D.
For experiment [1], the system named is PHD-bromo module F154A mutant. Put plainly: FPA of PHD-bromo mutant F154A with histone peptides. It counts as binding, human. The following applies: Figure 4B.
In another experiment the test system is BPTF bromodomain V108A. Put plainly: ITC of H4K16ac peptide with BPTF bromodomain mutant V108A. The following applies: Kd outside of the accurately measurable range, Figure 5D. It is filed as binding, human.
The subject of another experiment is BPTF bromodomain Y147F. Put plainly: ITC of H4K16ac peptide with BPTF bromodomain mutant Y147F. It is filed as binding, human. The following applies: Kd outside of the accurately measurable range, Figure 5D.
The next experiment concerns BPTF bromodomain W91A. Put plainly: ITC of H4K16ac peptide with BPTF bromodomain mutant W91A. It is filed as binding, human. The following applies: not reliably quantifiable, Figure 5E.
Another experiment relates to BPTF bromodomain D101A. Put plainly: ITC of H4K16ac peptide with BPTF bromodomain mutant D101A. It counts as binding, human. Particulars: not reliably quantifiable, Figure 5E.

Take `CC(/C=C/C(=O)NO)=C\[C@@H](C)C(=O)c1ccc(N(C)C)cc1` [trichostatin A]: the “enrichment of H4K12ac mark” value with H4K12ac is “substantial enrichment of the mark”.

“H4K20ac: histone H4 peptide (residues 11–25 on the array) acetylated on the ε-amine of lysine 20”: the “SPOT blot interaction / staining” value in the experiment with BPTF bromodomain is “reproducible staining”.

With “H3K4me3 peptide: short H3K4me3[1–8] peptide used for the DNA ruler, tested without DNA”, the “binding of short peptide without DNA” value in the experiment on BPTF PHD finger was “bound effectively in the absence of DNA”.

As for “unmodified counterpart: unmodified histone H4 peptide, without acetylation [reference compound]”, in the experiment with BPTF bromodomain, the “SPOT blot interaction / staining” value was “displayed no detectable signal above background”.

With “H4K16ac: histone H4 peptide (residues 11–25 on the array) acetylated on the ε-amine of lysine 16”, in the experiment with BPTF bromodomain, the “SPOT blot interaction / staining” value is listed as “reproducible staining”. The “peptide binding to F154A mutant” value in experiment [1] is reported as “abolishes bromodomain binding of H4K16ac”. In addition, the “H4K16ac binding by V108A bromodomain” value in the experiment on BPTF bromodomain V108A was “modest binding deficits”. Also, the “H4K16ac binding by Y147F bromodomain” value in the experiment on BPTF bromodomain Y147F is reported as “modest binding deficits”. For the same compound, the “H4K16ac binding by W91A bromodomain” value in the experiment on BPTF bromodomain W91A is “more severe loss of affinity”. For the same compound, the “H4K16ac binding by D101A bromodomain” value with BPTF bromodomain D101A was “more severe loss of affinity”.
